Converted amounts (≈) assume the structure as drawn.
Legend:
Format in all cases: functional
[1] = tested on: Escherichia coli; test: Antibacterial activity against extended-spectrum beta-lactamase-producing Escherichia coli isolate 12-4
Outline: (§1)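 MIC determined in vitro by a standard technique and defined as the lowest compound concentration giving complete inhibition of bacterial growth. The Gram-positive and Gram-negative panels were tested alongside gemifloxacin, levofloxacin and ciprofloxacin reference drugs.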

[2] = tested on: Escherichia coli; test: Antibacterial activity against extended-spectrum beta-lactamase-producing Escherichia coli isolate 12-2; outline: as §1
[3] = tested on: Escherichia coli; test: Antibacterial activity against extended-spectrum beta-lactamase-producing Escherichia coli isolate 12-1; outline: as §1
[4] = tested on: Escherichia coli; test: Antibacterial activity against Escherichia coli isolate 12-5; outline: as §1
[5] = tested on: Escherichia coli; test: Antibacterial activity against Escherichia coli isolate 12-4; outline: as §1
[6] = tested on: Escherichia coli; test: Antibacterial activity against Escherichia coli isolate 12-1; outline: as §1
[7] = tested on: Escherichia coli; test: Antibacterial activity against Escherichia coli ATCC 25922; outline: as §1
[8] = tested on: Streptococcus pneumoniae; test: Antibacterial activity against Streptococcus pneumoniae isolate 12-5; outline: as §1
[9] = tested on: Streptococcus pneumoniae; test: Antibacterial activity against Streptococcus pneumoniae isolate 12-2; outline: as §1
[10] = tested on: Staphylococcus epidermidis; test: Antibacterial activity against methicillin-resistant Staphylococcus epidermidis isolate 12-35
Outline: (§2)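 MIC determined in vitro by standard techniques, defined as the lowest compound concentration giving complete inhibition of bacterial growth. Gemifloxacin, levofloxacin and ciprofloxacin were tested alongside as reference drugs.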

[11] = tested on: Staphylococcus epidermidis; test: Antibacterial activity against methicillin-resistant Staphylococcus epidermidis isolate 12-33; outline: as §2
[12] = tested on: Staphylococcus epidermidis; test: Antibacterial activity against methicillin-resistant Staphylococcus epidermidis isolate 12-5; outline: as §2
[13] = tested on: Staphylococcus epidermidis; test: Antibacterial activity against methicillin-sensitive Staphylococcus epidermidis isolate 12-3; outline: as §1
[14] = tested on: Staphylococcus epidermidis; test: Antibacterial activity against methicillin-sensitive Staphylococcus epidermidis isolate 12-2; outline: as §1
[15] = tested on: Staphylococcus epidermidis; test: Antibacterial activity against methicillin-sensitive Staphylococcus epidermidis isolate 12-1; outline: as §1
[16] = tested on: Staphylococcus aureus; test: Antibacterial activity against methicillin-resistant Staphylococcus aureus isolate 12-15; outline: as §2
[17] = tested on: Staphylococcus aureus; test: Antibacterial activity against methicillin-resistant Staphylococcus aureus isolate 12-13; outline: as §2
[18] = tested on: Staphylococcus aureus; test: Antibacterial activity against methicillin-resistant Staphylococcus aureus isolate 12-3; outline: as §2
[19] = tested on: Staphylococcus aureus; test: Antibacterial activity against methicillin-sensitive Staphylococcus aureus isolate 12-10; outline: as §1
[20] = tested on: Staphylococcus aureus; test: Antibacterial activity against methicillin-sensitive Staphylococcus aureus isolate 12-7; outline: as §1
[21] = tested on: Staphylococcus aureus; test: Antibacterial activity against methicillin-sensitive Staphylococcus aureus isolate 12-6; outline: as §1
[22] = tested on: Staphylococcus aureus; test: Antibacterial activity against Staphylococcus aureus […]; outline: as §1
[23] = tested on: Pseudomonas aeruginosa; test: Antibacterial activity against Pseudomonas aeruginosa isolate 12-2; outline: as §1
[24] = tested on: Pseudomonas aeruginosa; test: Antibacterial activity against Pseudomonas aeruginosa isolate 12-1; outline: as §1
[25] = tested on: Pseudomonas aeruginosa; test: Antibacterial activity against Pseudomonas aeruginosa ATCC 27853; outline: as §1
[26] = tested on: Klebsiella pneumoniae; test: Antibacterial activity against extended-spectrum beta-lactamase-producing Klebsiella pneumoniae isolate 12-4; outline: as §1
[27] = tested on: Klebsiella pneumoniae; test: Antibacterial activity against extended-spectrum beta-lactamase-producing Klebsiella pneumoniae isolate 12-2; outline: as §1
[28] = tested on: Klebsiella pneumoniae; test: Antibacterial activity against extended-spectrum beta-lactamase-producing Klebsiella pneumoniae isolate 12-1; outline: as §1
[29] = tested on: Klebsiella pneumoniae; test: Antibacterial activity against Klebsiella pneumoniae isolate 12-4; outline: as §1
[30] = tested on: Klebsiella pneumoniae; test: Antibacterial activity against Klebsiella pneumoniae isolate 12-2; outline: as §1
[31] = tested on: Klebsiella pneumoniae; test: Antibacterial activity against Klebsiella pneumoniae isolate 12-1; outline: as §1

SMILES: CO/N=C1\CN(c2nc3c(cc2F)c(=O)c(C(=O)O)cn3C2CC2)CC1CN (stereo unspecified) [GEMIFLOXACIN]
- MIC [1]: 2 µg/mL (≈ 5.14 µM)
- MIC [2]: 16 µg/mL (≈ 41.1 µM)
- MIC [3]: 8 µg/mL (≈ 20.5 µM)
- MIC [4]: 16 µg/mL (≈ 41.1 µM)
- MIC [5]: 16 µg/mL (≈ 41.1 µM)
- MIC [6]: 0.125 µg/mL (≈ 0.321 µM)
- MIC [7]: 0.015 µg/mL (≈ 0.0385 µM)
- MIC [8]: 0.25 µg/mL (≈ 0.642 µM)
- MIC [9]: 0.25 µg/mL (≈ 0.642 µM)
- MIC [10]: 0.008 µg/mL (≈ 0.0205 µM)
- MIC [11]: 4 µg/mL (≈ 10.3 µM)
- MIC [12]: 0.015 µg/mL (≈ 0.0385 µM)
- MIC [13]: 0.06 µg/mL (≈ 0.154 µM)
- MIC [14]: 0.25 µg/mL (≈ 0.642 µM)
- MIC [15]: 0.06 µg/mL (≈ 0.154 µM)
- MIC [16]: 0.03 µg/mL (≈ 0.077 µM)
- MIC [17]: 0.015 µg/mL (≈ 0.0385 µM)
- MIC [18]: 0.03 µg/mL (≈ 0.077 µM)
- MIC [19]: 0.03 µg/mL (≈ 0.077 µM)
- MIC [20]: 4 µg/mL (≈ 10.3 µM)
- MIC [21]: 0.03 µg/mL (≈ 0.077 µM)
- MIC [22]: < 0.008 µg/mL
- MIC [23]: 16 µg/mL (≈ 41.1 µM)
- MIC [24]: 8 µg/mL (≈ 20.5 µM)
- MIC [25]: 1 µg/mL (≈ 2.57 µM)
- MIC [26]: 2 µg/mL (≈ 5.14 µM)
- MIC [27]: 2 µg/mL (≈ 5.14 µM)
- MIC [28]: 2 µg/mL (≈ 5.14 µM)
- MIC [29]: 0.06 µg/mL (≈ 0.154 µM)
- MIC [30]: 0.06 µg/mL (≈ 0.154 µM)
- MIC [31]: 0.03 µg/mL (≈ 0.077 µM)

Source: ChEMBL document CHEMBL2331542, “Synthesis and in vitro antibacterial activity of quinolone/naphthyridone derivatives containing 3-alkoxyimino-4-(methyl)aminopiperidine scaffolds” (2013)
